Published values gathered from unrelated publications.
Each line is one published result; the experiments were not run side by side.
Target: Casein kinase I isoform delta (CSNK1D, Homo sapiens, UniProt P48730)

Structure (SMILES)	observed	action	method	concentration	endpoint	value
FC(F)(F)Oc1cccc(-c2cnc3ccc(-c4ccncc4)nn23)c1	enzyme activity	inhibitor	radiometric	1 µM	activity vs control	100%
Cc1nc(N2CC[C@@H](O)C2)ncc1-c1cc(C(F)(F)F)cc2[nH]ncc12	cell-free assay		competition with immobilised ligand	1 µM	remaining binding	95%
O=C(Cc1cccc(Cl)c1)Nc1nc2ccccc2s1	cell-free assay			10 µM	inhibition	> 60%
CO[C@H]1CC[C@H](CNc2ccc(S(=O)(=O)NC(=O)c3ccc(N4CCN(CC5=C(c6ccc(Cl)cc6)CC(C)(C)CC5)CC4)cc3Oc3cnc4[nH]ccc4c3)cc2[N+](=O)[O-])CC1	cell-free assay		competition with immobilised ligand	1 µM	remaining binding	93%
COc1cc(Nc2cnc(C#N)c(O[C@H](C)CN(C)C)n2)ncc1-c1cnn(C)c1	enzyme activity	inhibitor	radiometric	10 µM	remaining activity	22%
Cc1cc(NC(=O)c2cccc3cc(-c4cccc5[nH]nc(N)c45)ccc23)ccc1F	enzyme activity	inhibitor		0.1 µM	activity vs control	96%
O=C(Nc1cnn(-c2csc(C(=O)NC3COC3)c2)c1)Nc1ccccc1Cl	enzyme activity	inhibitor		5 µM	remaining activity	101%
CCCOc1ccc([C@H]2[C@H](C(=O)O)[C@@H](c3ccc4c(c3)OCO4)CN2CC(=O)Nc2c(CC)cccc2CC)cc1	cell-free assay		competition with immobilised ligand	1 µM	remaining binding	80%
CC(C)(C)c1nc2c(s1)c1nc(N)ncc1c1ccc(NS(=O)(=O)c3c(F)cccc3F)c(F)c12	enzyme activity	inhibitor	radiometric	1 µM	remaining activity	79%
CCN(CC)c1ccc(C2=NNC(=O)CC2C)cc1[N+](=O)[O-] (stereo not shown)	enzyme activity	inhibitor		10 µM	remaining activity	109%
COc1cc2ncnc(Nc3ccc(F)c(Cl)c3)c2cc1OCCCN1CCOCC1	cell-free assay			0.5 µM	remaining signal	90.4%
Cc1ccc(NC(=O)c2ccc(C)c(C(F)(F)F)c2)cc1C#Cc1nn(C2CCC(O)CC2)c2ncnc(N)c12 (stereo not shown)	cell-free assay			10 µM	remaining signal	88%
O=C1Nc2ccc(Cl)cc2C1=Cc1cc(Cl)c(O)c(Cl)c1	cell-free assay			0.5 µM	remaining signal	89.6%
Nc1c(C(=O)NCc2ccc(C(=O)NCCCC3CCCCC3)cc2)cnn1-c1ccccc1	cell-free assay		competition with immobilised ligand	0.1 µM	remaining binding	100%
COc1cc(Cl)c(C(=O)N[C@@H](CN[C@H]2CC[C@@H](N)CC2)Cc2ccc(C#N)cc2)cc1-c1ccc(CN[C@H](C)c2ccc(C)cc2)o1	enzyme activity	inhibitor		1 µM	remaining activity	89%
COc1cc2ncnc(Nc3ccc(Oc4ccccc4)c(C)c3C)c2cc1OC	enzyme activity	inhibitor		1 µM	inhibition	1%
O=C(NCc1ncc(C(F)(F)F)cc1Cl)c1ccc2c(c1)C1(CCS(=O)(=O)CC1)[C@@H](C1CC1)N2S(=O)(=O)c1ccc(F)cc1	cell-free assay		competition with immobilised ligand	1 µM	remaining binding	93%
CC(C)(O)[C@H]1CC[C@H](Nc2ccc3ncc(-c4cccc(C(F)(F)F)c4)n3n2)CC1	enzyme activity	inhibitor		1 µM	remaining activity	84.2%
Cc1nccc(COC(=O)N2C[C@@H]3[C@@H](CNC(=O)c4ccc5[nH]nnc5c4)[C@@H]3C2)n1	cell-free assay		competition with immobilised ligand	1 µM	remaining binding	97%
O=C(CSc1nc2nccnc2c(=O)n1CCc1ccccc1)Nc1nccs1	enzyme activity	inhibitor		10 µM	inhibition	7%
COc1cc2c(N3CCN(C(=O)Nc4ccc(OC(C)C)cc4)CC3)ncnc2cc1OCCCN1CCCCC1	cell-free assay			0.5 µM	remaining signal	90.9%
O=C1CCc2cc(Nc3cc(OC4CCOCC4)c([N+](=O)[O-])cc3Cl)ccc2N1	cell-free assay		competition with immobilised ligand	1 µM	remaining binding	90%
CCCOc1ccc(OC)c(F)c1C(=O)c1ccc(C(=O)N[C@@H]2CNC[C@H]2NC(=O)c2ccc3[nH]ncc3c2)cc1	enzyme activity	inhibitor		10 µM	remaining activity	43%
N#CCCc1ccc2c(c1)-c1[nH]c3ccc([N+](=O)[O-])cc3c1CC(=O)N2	cell-free assay			0.5 µM	remaining signal	97.4%
Cc1cc(-n2nc(Cc3cc(F)cc(C(F)(F)F)c3)nc2C)ccc1C(N)=O	cell-free assay		competition with immobilised ligand	1 µM	remaining binding	100%
